Active and inactive are the calls of the source. No cut-off for these calls is given here.
What was measured:
[1] = Cytotoxicity against MDCK cells after 72 hrs by MTT assay; format: cell-based, Canis lupus familiaris; conditions: dog
Summary of the method: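 Uninfected MDCK cells were assayed by MTT. CC50 is the concentration causing 50% cell death. Values are the average of three separate experiments.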

[2] = Antiviral activity against Influenza A virus (A/Vietnam/1194/2004(H5N1)) infected in MDCK cells assessed as inhibition of viral replication after 2 to 3 days by crystal violet staining-based plaque reduction assay; format: functional, cell-based
[3] = Selectivity index, ratio of CC50 for MDCK cells to IC50 for Influenza A virus (A/Vietnam/1194/2004(H5N1)); format: functional
[4] = cells; format: functional, Influenza A virus (A/Vietnam/1194/2004(H5N1)); conditions: Influenza A virus, MDCK, 2 h
[5] = cells; format: functional, Influenza A virus (A/Vietnam/1194/2004(H5N1)); conditions: Influenza A virus, MDCK, 2 h; remark: listed apart in the source
[6] = target: Neuraminidase (Influenza A virus) (UniProt B4URF0); experiment: Inhibition of Influenza A virus H5N1 neuraminidase up to 20 ug/ml by fluorescence spectrophotometric analysis
[7] = tested on: Influenza A virus; experiment: Inhibition of Influenza A virus H5N1 hemagglutinin adsorption to chicken RBC at 100 ug/ml by two-fold dilution method
Summary of the method: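 Hemagglutination inhibition assay using H5 standard antigen and antiserum. Compounds were tested in serial 2-fold dilutions from 100 to 0.098 µg/ml.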

Chain of Neuraminidase (Influenza A virus) (B4URF0 as listed by the source): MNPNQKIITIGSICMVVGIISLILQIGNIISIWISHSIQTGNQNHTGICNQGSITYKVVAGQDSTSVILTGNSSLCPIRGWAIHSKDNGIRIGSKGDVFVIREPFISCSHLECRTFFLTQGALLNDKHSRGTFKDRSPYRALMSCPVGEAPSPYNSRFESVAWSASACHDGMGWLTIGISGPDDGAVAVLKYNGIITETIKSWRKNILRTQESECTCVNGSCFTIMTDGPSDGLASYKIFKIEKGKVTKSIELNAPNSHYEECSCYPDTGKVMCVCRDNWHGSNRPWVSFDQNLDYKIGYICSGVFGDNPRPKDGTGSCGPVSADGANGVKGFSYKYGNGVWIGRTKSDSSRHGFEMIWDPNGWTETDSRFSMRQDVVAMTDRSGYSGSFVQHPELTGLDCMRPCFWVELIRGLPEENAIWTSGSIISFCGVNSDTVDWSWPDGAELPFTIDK

| SMILES | CC50 at 72 h [1] [µM] | IC50 [2] [µM] | Ratio CC50/IC50 [3] | inhibition at 30 µM [4] [%] | inhibition at 30 µM [5] [%] | inhibition [6] | inhibition [7] |
| --- | --- | --- | --- | --- | --- | --- | --- |
| CCOC(=O)c1ccc(O)c(O)c1 | > 170 | 16.1 | >10.55 |  |  |  |  |
| CC(C)OC(=O)CCc1ccc(O)c(O)c1 | > 198 | 19.5 | >10.16 |  |  |  |  |
| CCOC(=O)CCc1ccc(O)c(O)c1 | > 216 | 21.5 | >10.08 |  |  |  |  |
| COC(=O)Cc1ccc(O)c(O)c1 | > 170 | 19.5 | >8.7 |  |  |  |  |
| OCc1ccc(O)c(O)c1 | > 143 | 1.78 | >80.15 | 20 | 100 | inactive | inactive |
| COC(=O)[C@H](Cc1ccccc1)NC(=O)Cc1ccc(O)c(O)c1 | > 170 |  |  |  |  |  |  |
| COC(=O)[C@H](Cc1ccccc1)NC(=O)c1ccc(O)c(O)c1 | > 106 |  |  |  |  |  |  |
| COC(=O)c1ccc(OC)c(OC)c1 [VERATRIC ACID METHYL ESTER] | > 170 |  |  |  |  |  |  |
| NC12CC3CC(CC(C3)C1)C2 [AMANTADINE] | 219 | 10.8 | 20.27 |  |  |  |  |
| CCOC(=O)Cc1ccc(O)c(O)c1 | > 159 | 16.9 | >9.41 |  |  |  |  |
| CC(C)OC(=O)Cc1ccc(O)c(O)c1 | > 149 | 15.2 | >9.77 |  |  |  |  |
| COC(=O)Cc1ccc(OC)c(OC)c1 | > 159 |  |  |  |  |  |  |
| CC(=O)N[C@H]1[C@H]([C@H](O)[C@H](O)CO)OC(C(=O)O)=C[C@@H]1NC(=N)N [ZANAMIVIR] | > 100 | 0.88 | >113.64 |  |  |  |  |
| CC(C)OC(=O)c1ccc(O)c(O)c1 | > 159 | 14.9 | >10.65 | 20 | > 50 | inactive | inactive |
| COC(=O)CCc1ccc(OC)c(OC)c1 | > 149 |  |  |  |  |  |  |
| COC(=O)[C@H](CC(C)C)NC(=O)Cc1ccc(O)c(O)c1 | > 183 | 41.8 | >4.38 |  |  |  |  |
| COC(=O)c1ccc(O)c(O)c1 [METHYL PROTOCATECHUATE] | > 183 | 18.3 | >10.02 |  |  |  |  |
| COC(=O)[C@H](CC(C)C)NC(=O)c1ccc(O)c(O)c1 | > 119 | 22.2 | >5.33 | 20 | > 50 | inactive | inactive |
| COC(=O)CCc1ccc(O)c(O)c1 | > 238 | 23.8 | >10.01 |  |  |  |  |
